Laboratory results: ChEMBL document CHEMBL3046016, “Antifeedant and growth inhibitory effects of some neo-clerodane diterpenoids isolated from Clerodendron species (Verbenaceae) on Earias vitella and Spodoptera litura” (2003)

Legend:
Format in all cases: functional
Spodoptera litura [1] = assay: Insecticidal activity against pupal stage of Spodoptera litura in compound-treated castor leaves assessed as pupal duration time at 5 ug/cm2 (reference value: 9.2 +/- 0.74 days)
Spodoptera litura [2] = assay: Insecticidal activity against pupal stage of Spodoptera litura in compound-treated castor leaves assessed as pupal weight at 10 ug/cm2 (reference value: 302.4 +/- 5.9 mg)
Spodoptera litura [3] = assay: Insecticidal activity against male adult Spodoptera litura in compound-treated castor leaves assessed as adult longevity time at 10 ug/cm2 (reference value: 9.4 +/- 0.48 days)
Earias vittella [4] = assay: Insecticidal activity against third-instar larval stage of Earias vitella assessed as total larval duration time at 5 ug/cm3 administered through artificial diet containing Abelmoschus esculentus seed powder (reference value: 8.2 +/- 0.48 days)
Earias vittella [5] = assay: Insecticidal activity against adult Earias vitella assessed as adult emergence at 5 ug/cm3 administered through artificial diet containing Abelmoschus esculentus seed powder (reference value: 88%)
Earias vittella [6] = assay: Insecticidal activity against pupal stage of Earias vitella assessed as pupal duration time at 5 ug/cm3 administered through artificial diet containing Abelmoschus esculentus seed powder (reference value: 6.4 +/- 0.21 days)
Earias vittella [7] = assay: Insecticidal activity against pupal stage of Earias vitella assessed as pupal duration time at 10 ug/cm3 administered through artificial diet containing Abelmoschus esculentus seed powder (reference value: 6.4 +/- 0.21 days)
Spodoptera litura [8] = assay: Insecticidal activity against third-instar larval stage of Spodoptera litura in compound-treated castor leaves assessed as larval mortality at 10 ug/cm2 relative to control
Earias vittella [9] = assay: Insecticidal activity against adult Earias vitella assessed as adult deformity at 5 ug/cm3 administered through artificial diet containing Abelmoschus esculentus seed powder (reference value: 4%)
Earias vittella [10] = assay: Insecticidal activity against pupal stage of Earias vitella assessed as pupal weight at 10 ug/cm3 administered through artificial diet containing Abelmoschus esculentus seed powder (reference value: 88.2 +/- 4.01 mg)
Earias vittella [11] = assay: Antifeedant activity against third-instar larval stage of Earias vitella assessed as decrease in diet consumption at 10 ug/cm3 administered through artificial diet containing Abelmoschus esculentus seed powder after 24 hr relative to acetone-treated control; set-up: scale not given: the % may be the effect or the level left
Method in brief: (§1)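 Artificial diet was modified Klein medium with bhendi (Abelmoschus esculentus) seed powder in place of alfalfa. Compound in acetone was mixed into bhendi meal 12 h before diet preparation so the solvent evaporated. One 3 g diet cube was given to five freshly molted third-instar larvae in a muslin-covered container. After 24 h the cubes were weighed. %AF = 100 − (treated/control)×100.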

Earias vittella [12] = assay: Insecticidal activity against third-instar larval stage of Earias vitella assessed as larval mortality at 10 ug/cm3 administered through artificial diet containing Abelmoschus esculentus seed powder (reference value: 4%)
Earias vittella [13] = assay: Insecticidal activity against adult Earias vitella assessed as adult emergence at 10 ug/cm3 administered through artificial diet containing Abelmoschus esculentus seed powder (reference value: 88%)
Earias vittella [14] = assay: Insecticidal activity against pupal stage of Earias vitella assessed as pupal mortality at 10 ug/cm3 administered through artificial diet containing Abelmoschus esculentus seed powder (reference value: 8%)
Earias vittella [15] = assay: Insecticidal activity against male adult Earias vitella assessed as adult longevity time at 10 ug/cm3 administered through artificial diet containing Abelmoschus esculentus seed powder (reference value: 8.2 +/- 0.4 days)
Spodoptera litura [16] = assay: Insecticidal activity against adult Spodoptera litura in compound-treated castor leaves assessed as adult deformity at 5 ug/cm2 relative to control
Spodoptera litura [17] = assay: Insecticidal activity against pupal stage of Spodoptera litura in compound-treated castor leaves assessed as pupal mortality at 5 ug/cm2 relative to control
Earias vittella [18] = assay: Insecticidal activity against female adult Earias vitella assessed as adult longevity time at 5 ug/cm3 administered through artificial diet containing Abelmoschus esculentus seed powder (reference value: 8.6 +/- 0.48 days)
Earias vittella [19] = assay: Insecticidal activity against pupal stage of Earias vitella assessed as pupal weight at 5 ug/cm3 administered through artificial diet containing Abelmoschus esculentus seed powder (reference value: 88.2 +/- 4.01 mg)
Earias vittella [20] = assay: Insecticidal activity against male adult Earias vitella assessed as adult longevity time at 5 ug/cm3 administered through artificial diet containing Abelmoschus esculentus seed powder (reference value: 8.2 +/- 0.4 days)
Earias vittella [21] = assay: Insecticidal activity against female adult Earias vitella assessed as adult longevity time at 10 ug/cm3 administered through artificial diet containing Abelmoschus esculentus seed powder (reference value: 8.6 +/- 0.48 days)
Spodoptera litura [22] = assay: Antifeedant activity against third-instar larval stage of Spodoptera litura in compound-treated castor leaves assessed as decrease in diet consumption at 10 ug/cm2 after 24 hr by no-choice leaf disk assay relative to acetone-treated control; set-up: scale not given: the % may be the effect or the level left
Method in brief: (§2)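 Larvae were reared on castor leaves at 25 ± 2 °C. In a no-choice test, compound in acetone was painted on the abaxial side of castor leaf disks and air-dried. Five freshly molted third-instar larvae, starved 4 h, were placed per Petri dish with wet cotton. There were five replicates. After 24 h, consumed leaf area was read on a leaf area meter. %AF = 100 − (treated/control)×100.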

Spodoptera litura [23] = assay: Insecticidal activity against adult Spodoptera litura in compound-treated castor leaves assessed as adult emergence at 10 ug/cm2 relative to control
Spodoptera litura [24] = assay: Insecticidal activity against adult Spodoptera litura in compound-treated castor leaves assessed as adult deformity at 10 ug/cm2 relative to control
Spodoptera litura [25] = assay: Insecticidal activity against third-instar larval stage of Spodoptera litura in compound-treated castor leaves assessed as total larval duration time at 10 ug/cm2 (reference value: 12.4 +/- 0.48 days)
Spodoptera litura [26] = assay: Insecticidal activity against pupal stage of Spodoptera litura in compound-treated castor leaves assessed as pupal duration time at 10 ug/cm2 (reference value: 9.2 +/- 0.74 days)
Spodoptera litura [27] = assay: Insecticidal activity against female adult Spodoptera litura in compound-treated castor leaves assessed as adult longevity time at 5 ug/cm2 (reference value: 10 +/- 0.63 days)
Spodoptera litura [28] = assay: Antifeedant activity against third-instar larval stage of Spodoptera litura in compound-treated castor leaves assessed as decrease in diet consumption at 5 ug/cm2 after 24 hr by no-choice leaf disk assay relative to acetone-treated control; set-up: scale not given: the % may be the effect or the level left; method in brief: as §2
Spodoptera litura [29] = assay: Insecticidal activity against male adult Spodoptera litura in compound-treated castor leaves assessed as adult longevity time at 5 ug/cm2 (reference value: 9.4 +/- 0.48 days)
Earias vittella [30] = assay: Insecticidal activity against third-instar larval stage of Earias vitella assessed as larval mortality at 5 ug/cm3 administered through artificial diet containing Abelmoschus esculentus seed powder (reference value: 4%)
Earias vittella [31] = assay: Antifeedant activity against third-instar larval stage of Earias vitella assessed as decrease in diet consumption at 5 ug/cm3 administered through artificial diet containing Abelmoschus esculentus seed powder after 24 hr relative to acetone-treated control; set-up: scale not given: the % may be the effect or the level left; method in brief: as §1
Spodoptera litura [32] = assay: Insecticidal activity against adult Spodoptera litura in compound-treated castor leaves assessed as adult emergence at 5 ug/cm2 relative to control
Spodoptera litura [33] = assay: Insecticidal activity against third-instar larval stage of Spodoptera litura in compound-treated castor leaves assessed as larval mortality at 5 ug/cm2 relative to control
Spodoptera litura [34] = assay: Insecticidal activity against pupal stage of Spodoptera litura in compound-treated castor leaves assessed as pupal weight at 5 ug/cm2 (reference value: 302.4 +/- 5.9 mg)
Spodoptera litura [35] = assay: Insecticidal activity against third-instar larval stage of Spodoptera litura in compound-treated castor leaves assessed as total larval duration time at 5 ug/cm2 (reference value: 12.4 +/- 0.48 days)
Spodoptera litura [36] = assay: Insecticidal activity against pupal stage of Spodoptera litura in compound-treated castor leaves assessed as pupal mortality at 10 ug/cm2 relative to control
Earias vittella [37] = assay: Insecticidal activity against pupal stage of Earias vitella assessed as pupal mortality at 5 ug/cm3 administered through artificial diet containing Abelmoschus esculentus seed powder (reference value: 8%)
Earias vittella [38] = assay: Insecticidal activity against third-instar larval stage of Earias vitella assessed as total larval duration time at 10 ug/cm3 administered through artificial diet containing Abelmoschus esculentus seed powder (reference value: 8.2 +/- 0.48 days)
Spodoptera litura [39] = assay: Insecticidal activity against female adult Spodoptera litura in compound-treated castor leaves assessed as adult longevity time at 10 ug/cm2 (reference value: 10 +/- 0.63 days)
Earias vittella [40] = assay: Insecticidal activity against adult Earias vitella assessed as adult deformity at 10 ug/cm3 administered through artificial diet containing Abelmoschus esculentus seed powder (reference value: 4%)
Spodoptera littoralis = assay: Antifeedant activity against Spodoptera littoralis assessed as decrease in diet consumption at 50 ppm after 2 hr by leaf disk assay relative to control; set-up: scale not given: the % may be the effect or the level left

CC(=O)OC[C@@]12[C@@H](OC(C)=O)C[C@@H](C)[C@](C)([C@@H]3C[C@H]4C=CO[C@H]4O3)[C@H]1C[C@@H](O)[C@H](OC(=O)C(C)(C)OC(C)=O)[C@]21CO1 [CLERODENDRIN C]
Time (Spodoptera litura [1]): 10 days
Activity (Spodoptera litura [2]): 282.2 mg
Time (Spodoptera litura [3]): 8.5 days
Time (Earias vittella [4]): 8.4 days
Activity (Earias vittella [5]): 76%
Time (Earias vittella [6]): 7.2 days
Time (Earias vittella [7]): 7.8 days
mortality at 10 µg/cm2 (Spodoptera litura [8]): 14%
Activity (Earias vittella [9]): 4%
Activity (Earias vittella [10]): 66.2 mg
Activity (Earias vittella [11]): 41.54%
mortality (Earias vittella [12]): 8%
Activity (Earias vittella [13]): 70.5%
mortality (Earias vittella [14]): 22.5%
Time (Earias vittella [15]): 6.8 days
Activity (Spodoptera litura [16]): 4%
mortality at 5 µg/cm2 (Spodoptera litura [17]): 20.2%
Time (Earias vittella [18]): 7.6 days
Activity (Earias vittella [19]): 69 mg
Time (Earias vittella [20]): 7 days
Time (Earias vittella [21]): 7.2 days
Activity (Spodoptera litura [22]): 65%
Activity (Spodoptera litura [23]): 69.6%
Activity (Spodoptera litura [24]): 8%
Time (Spodoptera litura [25]): 12.5 days
Time (Spodoptera litura [26]): 10.6 days
Time (Spodoptera litura [27]): 8.9 days
Activity (Spodoptera litura [28]): 56%
Time (Spodoptera litura [29]): 9.2 days
mortality (Earias vittella [30]): 4%
Activity (Earias vittella [31]): 31%
Activity (Spodoptera litura [32]): 76%
mortality at 5 µg/cm2 (Spodoptera litura [33]): 12.5%
Activity (Spodoptera litura [34]): 289.8 mg
Time (Spodoptera litura [35]): 12.5 days
mortality at 10 µg/cm2 (Spodoptera litura [36]): 22.7%
mortality (Earias vittella [37]): 20%
Time (Earias vittella [38]): 8.2 days
Time (Spodoptera litura [39]): 8.2 days
Activity (Earias vittella [40]): 8%

CC(=O)OC[C@@]12[C@@H](OC(C)=O)C[C@@H](C)[C@](C)([C@@H]3C[C@H]4C=CO[C@H]4O3)[C@H]1CCC[C@]21CO1 [CLERODIN]
Time (Spodoptera litura [1]): 10.9 days
Activity (Spodoptera litura [2]): 250.2 mg
Time (Spodoptera litura [3]): 8 days
Time (Earias vittella [4]): 9.4 days
Activity (Earias vittella [5]): 68.6%
Time (Earias vittella [6]): 7.2 days
Time (Earias vittella [7]): 8 days
mortality at 10 µg/cm2 (Spodoptera litura [8]): 35.2%
Activity (Earias vittella [9]): 4%
Activity (Earias vittella [10]): 58 mg
Activity (Earias vittella [11]): 72.13%
mortality (Earias vittella [12]): 8%
Activity (Earias vittella [13]): 60%
mortality (Earias vittella [14]): 32%
Time (Earias vittella [15]): 6.4 days
Activity (Spodoptera litura [16]): 8%
mortality at 5 µg/cm2 (Spodoptera litura [17]): 27%
Time (Earias vittella [18]): 6.8 days
Activity (Earias vittella [19]): 60.4 mg
Time (Earias vittella [20]): 6.6 days
Time (Earias vittella [21]): 6.6 days
Activity (Spodoptera litura [22]): 80%
Activity (Spodoptera litura [23]): 63.2%
Activity (Spodoptera litura [24]): 9.6%
Time (Spodoptera litura [25]): 14.8 days
Time (Spodoptera litura [26]): 11.6 days
Time (Spodoptera litura [27]): 8 days
Activity (Spodoptera litura [28]): 72%
Time (Spodoptera litura [29]): 8.4 days
mortality (Earias vittella [30]): 4%
Activity (Earias vittella [31]): 62.87%
Activity (Spodoptera litura [32]): 64%
Activity (Spodoptera littoralis): 100%
mortality at 5 µg/cm2 (Spodoptera litura [33]): 24.5%
Activity (Spodoptera litura [34]): 270.2 mg
Time (Spodoptera litura [35]): 14.3 days
mortality at 10 µg/cm2 (Spodoptera litura [36]): 27%
mortality (Earias vittella [37]): 28.5%
Time (Earias vittella [38]): 9.9 days
Time (Spodoptera litura [39]): 7 days
Activity (Earias vittella [40]): 8%
